Source: ChEMBL document CHEMBL3351516, “Efficient synthesis of eudistomin U and evaluation of its cytotoxicity” (Bioorg Med Chem Lett, 2014)
≈ marks a conversion by molar mass, not a printed value.

What was measured:
[1] = Cytotoxicity against human C19 cells after 24 hrs by MTT assay; assay type: functional, cell-based; conditions: C19, 24 h
In short: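 Thawed C-19 leukemia cells were grown 48 h in IMDM with penicillin, streptomycin and L-glutamate at 37 °C, 5% CO₂. Plated at 10,000 cells/well in IMDM, held 24 h, then treated 24 h with 0.1–300 µM (0.1% DMSO); DMSO control row. MTT (5 mg/mL in PBS, 20 µL/well) for 2 h, dissolved in DMSO, A490. IC50 from sigmoidal fit of percent survival.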

[2] = Cytotoxicity against human Caov3 cells after 24 hrs by MTT assay; assay type: functional, cell-based; conditions: Caov-3, 24 h
In short: (§1)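 Cells were grown 72 h in DMEM/F12 with penicillin, streptomycin and L-glutamate, trypsinized and counted. Plated at 10,000 cells/well in IMDM, held 24 h at 37 °C, 5% CO₂, then treated 24 h with 0.1–300 µM (0.1% DMSO); DMSO control row. MTT (5 mg/mL in PBS, 20 µL/well) for 2 h, dissolved in DMSO, A490. Sigmoidal-fit IC50 from percent survival.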

[3] = Cytotoxicity against human WM266.4 cells after 24 hrs by MTT assay; assay type: functional, cell-based; conditions: WM 266-4, 24 h; in short: as §1
Streptococcus pyogenes = assay: Antibacterial activity against Streptococcus pyogenes measured after overnight incubation by spectrophotometry; assay type: functional, organism-based
In short: (§2)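 Bacteria were grown overnight at 37 °C in Luria broth, subcultured to OD 0.1 and grown 2 h more. Culture was added to cuvettes holding 0.1–300 µM test agent (0.3% DMSO). Controls were DMSO and streptomycin: 0.500 µg/mL for P. aeruginosa, 0.0625 µg/mL for the others. Shaken at 37 °C with OD read every 2.5 h in duplicate to about 7.5 h. IC50 from sigmoidal fit, mean of three trials.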

Staphylococcus aureus = assay: Antibacterial activity against Staphylococcus aureus measured after overnight incubation by spectrophotometry; assay type: functional, organism-based; in short: as §2
[4] = tested on: Mycolicibacterium smegmatis; assay: Antibacterial activity against Mycobacterium smegmatis measured every 2.5 hrs by spectrophotometry; assay type: functional, organism-based
In short: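 M. smegmatis MC²155 was grown 48 h at 37 °C with shaking in 7H9 complete medium with Tween, diluted 1:1000 and grown overnight. It was then subcultured to OD 0.1 and grown 2 h. Exposed to 0.1–300 µM (0.3% DMSO), with DMSO and streptomycin 0.250 µg/mL controls. Shaken at 37 °C, OD read every 2.5 h in duplicate to about 7.5 h. Sigmoidal-fit IC50, mean of three trials.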

Pseudomonas aeruginosa = assay: Antibacterial activity against Pseudomonas aeruginosa measured after overnight incubation by spectrophotometry; assay type: functional, organism-based; in short: as §2
Candida albicans = assay: Antibacterial activity against Candida albicans measured every 2.5 hrs by spectrophotometry; assay type: functional, organism-based
In short: (§3)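 Yeasts were grown overnight at 30 °C: S. cerevisiae in synthetic dextrose medium, C. albicans wild-type diploid in WYPD with glucose. Subcultured to OD 0.1 and grown 2 h. Exposed to 0.1–300 µM (0.3% DMSO), with DMSO and caspofungin 1 µg/mL controls. Shaken at 30 °C, OD read every 2.5 h in duplicate to about 7.5 h. Sigmoidal-fit IC50, mean of three trials.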

Saccharomyces cerevisiae = assay: Antibacterial activity against Saccharomyces cerevisiae measured every 2.5 hrs by spectrophotometry; assay type: functional, organism-based; in short: as §3
Escherichia coli = assay: Antibacterial activity against Escherichia coli measured after overnight incubation by spectrophotometry; assay type: functional, organism-based; in short: as §2
P388 = assay: Growth inhibition of mouse P388 cells at 10 uM; assay type: functional; conditions: read-out: GI

IC50 (Streptococcus pyogenes): 3.4 µg/mL (≈ 12 µM) | IC50 (Staphylococcus aureus): 6.4 µg/mL (≈ 22.6 µM) | IC50 [4]: 3.6 µg/mL (≈ 12.7 µM) | IC50 (Pseudomonas aeruginosa): 27.7 µg/mL (≈ 97.8 µM) | IC50 (Candida albicans): > 30 µg/mL | IC50 (Saccharomyces cerevisiae): > 300 µg/mL | IC50 (Escherichia coli): 12.3 µg/mL (≈ 43.4 µM)
SMILES: c1ccc2c(-c3nccc4c3[nH]c3ccccc34)c[nH]c2c1
IC50 [1]: 15.6 µg/mL (≈ 55.1 µM) | IC50 [2]: 24.9 µg/mL (≈ 87.9 µM) | IC50 [3]: 27.5 µg/mL (≈ 97.1 µM) | inhibition of growth at 10 µM (P388): 38%
